The EC50 is the concentration at which the effect is half-maximal. As a reminder, the half-life is the time in which the quantity being followed falls by half. Usually NOAEL stands for the highest tested level that showed no adverse finding.

Here are results for one compound from ChEMBL document CHEMBL4715734, “Discovery of the Potent and Selective M1 PAM-Agonist N-[(3R,4S)-3-Hydroxytetrahydro-2H-pyran-4-yl]-5-methyl-4-[4-(1,3-thiazol-4-yl)benzyl]pyridine-2-carboxamide (PF-06767832): Evaluation of Efficacy and Cholinergic Side Effects” (J Med Chem, 2016).

Data set [1] in a line: In vivo positive allosteric modulation of muscarinic M1 receptor in CD1 mouse assessed as increase in ACh-induced IP-1 levels in […] tissue at 10 mg/kg, sc measured after 2 hrs by HTRF assay relative to baseline. Type of data set: functional. Summed up:
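Given sc as a solution in 5/15/80 DMSO/Solutol/water. Striatal IP1 was read 2 h after dosing and expressed as fold increase over baseline. Compound levels were measured in striatal tissue at 2 h (N=5/dose). Each animal's fold increase was plotted against its unbound brain concentration.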

A short description of data set [2]: Toxicity in dog assessed as ataxia at 45 mg/kg, po using spray-dried dispersion formulation measured after 45 mins. Type of data set: organism-based, Canis lupus familiaris. The settings on record: in vivo, 0.75 h. Put shortly:
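Dogs received single escalating oral doses as a spray-dried dispersion (10% drug loading with HPMCAS-M). The dispersion was suspended in 0.5 wt% methylcellulose/0.5 wt% HPMCAS in 20 mM tris buffer, pH 7.4. One dog per sex per dose was used, and clinical signs were recorded.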

A short description of data set [3]: Toxicity in dog assessed as induction of soft stool at 45 mg/kg, po using spray-dried dispersion formulation measured after 45 mins. Type of data set: organism-based, Canis lupus familiaris. Conditions: in vivo, 0.75 h; call rule not given here.
Data set [4] in a line: fAUC (0 to 24 hrs) in dog at 15 mg/kg, po using spray-dried dispersion formulation. Conditions: in vivo. Type of data set: ADME, organism-based, Canis lupus familiaris.
Data set [5] can be described thus: Unbound brain concentration in scopolamine-induced Wistar rat model at 0.32 mg/kg, po measured after 1 hr. The settings on record: in vivo. Type of data set: ADME, organism-based.
Data set [6] is described as follows: Unbound plasma concentration in CD-1 mouse at 10 mg/kg, sc measured after 2 hrs by LC-MS/MS analysis. Type of data set: ADME, organism-based. Conditions: in vivo.
For data set [7], the target named is T1, Muscarinic acetylcholine receptor M2 (Homo sapiens, UniProt P08172).
T1 sequence (P08172 whole entry): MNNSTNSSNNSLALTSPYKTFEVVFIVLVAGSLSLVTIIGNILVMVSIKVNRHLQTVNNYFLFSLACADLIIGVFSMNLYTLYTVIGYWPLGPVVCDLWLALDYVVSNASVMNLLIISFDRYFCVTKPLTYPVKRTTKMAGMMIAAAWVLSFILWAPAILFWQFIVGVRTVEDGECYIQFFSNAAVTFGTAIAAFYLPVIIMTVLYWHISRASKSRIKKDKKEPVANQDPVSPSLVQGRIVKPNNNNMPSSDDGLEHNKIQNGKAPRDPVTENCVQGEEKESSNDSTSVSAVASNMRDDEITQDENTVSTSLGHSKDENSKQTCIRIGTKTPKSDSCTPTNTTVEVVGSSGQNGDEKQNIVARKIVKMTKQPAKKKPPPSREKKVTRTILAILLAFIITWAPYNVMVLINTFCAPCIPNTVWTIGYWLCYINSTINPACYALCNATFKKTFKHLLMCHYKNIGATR
Kind of data set: Positive allosteric modulation of muscarinic M2 receptor (unknown origin) assessed as increase in ACh-induced displacement of [3H]-NMS from M2 receptor. Summed up: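 Cell lines expressing M2 or M3 were used for [3H]NMS binding. Inhibition of binding by ACh was measured in the presence of fixed compound concentrations of 10, 3, 1, 0.3, 0.1 and 0 µM.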
(In a radioligand displacement assay an active substance lowers the binding of a labelled ligand.)

A short description of data set [8]: Partial agonist activity at muscarinic M2/M3 receptor in Hartley guinea pig ileum assessed as stimulation of contraction. Type of data set: tissue-based. Conditions: Cavia porcellus. Summed up:
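Agonist mode used a guinea pig ileum tissue bath with the compound applied alone. Concentration–response curves were run with or without the non-selective muscarinic antagonist atropine. Contraction was expressed relative to the maximal carbachol response.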

Data set [9] addresses T2, Muscarinic acetylcholine receptor M4 (Homo sapiens, UniProt P08173).
T2 sequence (P08173 whole entry): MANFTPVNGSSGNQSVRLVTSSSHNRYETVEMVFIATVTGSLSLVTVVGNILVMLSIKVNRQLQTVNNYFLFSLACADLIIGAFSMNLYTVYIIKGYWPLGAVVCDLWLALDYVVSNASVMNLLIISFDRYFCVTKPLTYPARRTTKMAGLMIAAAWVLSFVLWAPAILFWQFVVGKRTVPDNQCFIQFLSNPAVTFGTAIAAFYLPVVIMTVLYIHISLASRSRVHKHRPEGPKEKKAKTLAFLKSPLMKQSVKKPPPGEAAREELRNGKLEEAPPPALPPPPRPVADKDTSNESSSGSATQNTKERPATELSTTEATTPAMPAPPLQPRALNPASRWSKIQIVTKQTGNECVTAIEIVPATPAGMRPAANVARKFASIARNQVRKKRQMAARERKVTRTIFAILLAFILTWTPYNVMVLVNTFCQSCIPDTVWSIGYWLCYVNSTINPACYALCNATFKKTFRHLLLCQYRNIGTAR
Kind of data set: Agonist activity at human recombinant muscarinic M4 receptor stably expressed in HEK cells assessed as increase in cAMP accumulation up to 10 uM measured after 10 mins by GloSensor cAMP Assay. Type of data set: cell-based. On the technique in general: Changes in cAMP serve as a functional read-out for many G protein-coupled receptors.

Data set [10] can be described thus: Half life in dog at 0.5 mg/kg, po or 0.1 mg/kg, iv. Type of data set: ADME, organism-based, Canis lupus familiaris. The settings on record: in vivo.
Data set [11] can be described thus: Oral bioavailability in rat at 0.5 mg/kg. Type of data set: ADME, organism-based. The settings on record: in vivo.
The nature of data set [12]: Ratio of fAUC in rat brain to plasma. Conditions: brain and plasma, read-out: Ratio AUC. Type of data set: ADME, cell-free.
Data set [13] is described as follows: Half-life in rat at 0.5 mg/kg, po or 1 mg/kg, iv. Type of data set: ADME, organism-based. The settings on record: in vivo.
Data set [14] in a line: Intrinsic clearance in human liver microsome. Type of data set: ADME. The settings on record: liver microsomes, read-out: CLH. For orientation: Liver microsomes are vesicles of endoplasmic reticulum, rich in cytochrome P450 enzymes.
Data set [15] can be described thus: Toxicity in rat assessed as histopathological changes at 3 to 30 mg/kg, po administered for 14 days. Type of data set: organism-based. Conditions: in vivo, 336 h, dose 3-30 mg/kg, time 14 day. Summed up:
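Two-week repeat-dose toxicity study in rats. Oral dosing in 0.5% methylcellulose at 3, 10, 30 (males)/15 (females) mg/kg, N=4/sex/dose. Food intake, body weight gain and histopathology were assessed.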

The nature of data set [16]: Ratio of fAUC in CD-1 mouse brain to plasma at 1 to 10 mg/kg, sc measured after 2 hrs by LC-MS/MS analysis. Conditions: brain and plasma, dose 1-10 mg/kg, read-out: Ratio AUC. Type of data set: ADME, organism-based.
The nature of data set [17]: Toxicity in po dosed dog assessed as NOAEL using spray-dried dispersion formulation. Type of data set: organism-based, Canis lupus familiaris. The settings on record: in vivo.
Data set [18] addresses T3, Muscarinic acetylcholine receptor M1 (Homo sapiens) (UniProt P11229).
T3 sequence (whole entry): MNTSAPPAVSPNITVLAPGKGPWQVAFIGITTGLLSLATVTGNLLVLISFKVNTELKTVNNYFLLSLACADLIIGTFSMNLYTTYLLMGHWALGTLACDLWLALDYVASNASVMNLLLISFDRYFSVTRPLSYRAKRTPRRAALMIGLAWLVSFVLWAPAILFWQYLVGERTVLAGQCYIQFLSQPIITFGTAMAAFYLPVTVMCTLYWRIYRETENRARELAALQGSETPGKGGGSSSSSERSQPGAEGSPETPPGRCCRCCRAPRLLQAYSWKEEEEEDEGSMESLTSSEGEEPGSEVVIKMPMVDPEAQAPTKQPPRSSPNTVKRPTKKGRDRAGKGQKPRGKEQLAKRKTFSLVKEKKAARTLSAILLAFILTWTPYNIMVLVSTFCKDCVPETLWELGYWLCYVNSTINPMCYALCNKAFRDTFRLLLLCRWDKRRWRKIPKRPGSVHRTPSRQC
In words: Binding affinity to muscarinic M1 receptor (unknown origin) assessed as recruitment of beta-arrestin by measuring binding constant by Path Hunter assay. Type of data set: cell-based. The settings on record: CHO, filed as positive allosteric modulator.

Regarding `Cc1cnc(C(=O)N[C@H]2CCOC[C@@H]2O)cc1Cc1ccc(-c2cscn2)cc1`, the “fold change (FC)” value in data set [1] is 42. In addition, the Activity entry in data set [2] is on record as “Toxic”; in data set [3], “Toxic”; in data set [7] it was “Not Active”; in data set [9] it was “Not Active”; in data set [15], “Non-Toxic”. Further, the fAUC in data set [4] is 7.765 µM·h. For the same compound, in [5], the “Drug uptake(free)” value was determined as 1.3 nM. The “Cp(f)” value in data set [6] is 574 nM. Moreover, in data set [8], the EC50 amounted to 351 nM. Also, the half-life in [10] is 5.17 h; in [13], 5.58 h. Besides, the bioavailability in data set [11] came out at 112%. In data set [12], the Kp uu came out at 0.34. Besides, the CLint scaled in [14] is under 8 mL/min/kg. The Kp uu at 2 h in [16] is 0.34. Besides, the no-observed-adverse-effect level (NOAEL) in [17] came to 5 mg/kg. In addition, the Kb in [18] is 5000 nM.
